Experimental findings from ChEMBL document CHEMBL1159121, “Synthesis, in vitro structure-activity relationship, and in vivo studies of 2-arylthiazolidine-4-carboxylic acid amides as anticancer agents” (Bioorg Med Chem, 2010) are described below.

A short description of series [1]: Cytotoxicity against human fibroblasts after 48 hrs by SRB assay. In kind it is cell-based. The following applies: Fibroblast. In a few lines: (§1)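 Melanoma lines and control fibroblasts grown at 37 °C, 5% CO2, then exposed to a wide concentration range for 48 h in round-bottom 96-well plates. Fixed with 10% TCA, stained with SRB, protein read at 560 nm. IC50 (50% growth inhibition versus untreated) obtained by nonlinear regression.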
Background: Sulforhodamine B stains cellular protein and so reports cell mass.

Series [2] can be described thus: Antiproliferative activity against human WM164 cells after 48 hrs by SRB assay. In kind it is functional, cell-based. The following applies: WM164, 48 h. In a few lines:
as §1

The subject of series [3] is A-375. Briefly: Antiproliferative activity against human A375 cells after 48 hrs by SRB assay. The series is classed as functional, cell-based. The following applies: A-375, 48 h. A digest of the protocol: as §1
In series [4] the test system is LNCaP. In words: Antiproliferative activity against human LNCAP cells after 96 hrs by SRB assay. The series is classed as functional, cell-based. In a few lines: (§2)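 Prostate lines in RPMI1640/10% FBS; RH7777 in DMEM/10% FBS. Cells TCA-fixed, stained with 0.4% SRB, absorbance read at 540 nm. IC50 from nonlinear regression of % survival against concentration.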
Series [5] relates to PPC-1. Briefly: Antiproliferative activity against human PPC1 cells after 96 hrs by SRB assay. The series is classed as functional, cell-based. The following applies: PPC-1, 96 h. A digest of the protocol:
as §2

Series [6] relates to PC-3. In words: Antiproliferative activity against human PC3 cells after 96 hrs by SRB assay. The series is classed as functional, cell-based. Conditions: PC-3, 96 h.
The test system of series [7] is RH7777. In words: Cytotoxicity against rat RH7777 cells after 96 hrs by SRB assay. In kind it is cell-based. The following applies: RH7777, 96 h. In a few lines: as §2
In series [8] the test system is DU-145. In words: Antiproliferative activity against human DU145 cells after 96 hrs by SRB assay. In kind it is functional, cell-based. The following applies: DU-145, 96 h. In a few lines:
as §2

Series [9] relates to RH7777. In words: Selectivity ratio of IC50 for rat RH7777 cells to IC50 for human prostate cancer cells. In a few lines:
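Ratio of RH7777 IC50 to the mean IC50 over four prostate lines (DU 145, PC-3, LNCaP, PPC-1). Prostate lines grown in RPMI1640/10% FBS and RH7777 in DMEM/10% FBS. Read by SRB (0.4%) at 540 nm; IC50 by nonlinear regression.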

A short description of series [10]: Antiproliferative activity against mouse B16-F1 cells after 48 hrs by SRB assay. In kind it is functional, cell-based. The following applies: B16-F1, 48 h. A digest of the protocol:
as §1

Series [11] is described as follows: Selectivity ratio of IC50 for human fibroblasts to IC50 for human melanoma cells. The series is classed as ADME. The following applies: human fibroblasts and human melanoma cells, read-out: Ratio IC50.

As to `CCCCCCCCCCCCCCCCNC(=O)[C@@H](N)CSC`, the 50% inhibitory concentration (IC50) (commonly the point on the concentration scale where inhibition reaches its midpoint) in series [1] is 61.2 µM; in [2], 14.4 µM; in series [3], 12.9 µM.

In the case of `CCCCCCCCCCCCCCCCNC(=O)[C@H](CSC)NCc1ccc(NC(C)=O)cc1`, the IC50 in [1] was more than 100 µM; in [2] it was 145 µM; in [3], 108 µM.

Consider `CCCCCCCCCCCCCCCCNC(=O)[C@@H](N)CSCc1ccccc1`, for which the half-inhibitory concentration (IC50) is 16.4 µM in series [1], 12.8 µM in [2] and 15.1 µM in series [3].

On to `CCCCCCCCCCCCCCCCNC(=O)CNCc1ccc(NC(C)=O)cc1`, for which the IC50 came out at 24 µM in series [1], 10.2 µM in [2] and 11.9 µM in series [3].

Take `CCCCCCCCCCCCNC(=O)[C@@H]1CSC(c2ccc(N)cc2)N1` (mixture of isomers): the IC50 was found to be 2000 nM in series [4]; 1200 nM in series [5]; 2900 nM in series [6]; 7.3 µM in series [7]; 2400 nM in series [8]. Besides, the “Ratio IC50” value in series [9] amounted to 3.4.

Regarding `CCCCCCCCCCCCCCNC(=O)[C@H]1CSC(c2cc(OC)c(OC)c(OC)c2)N1` (mixture of isomers), the half-maximal inhibitory concentration (IC50) in series [4] came out at 1900 nM; in series [5] it was 700 nM; in series [6], 2900 nM; in series [7] it was 5.8 µM; in [8], 2100 nM.

Take `CCCCCCCCCCCCCCCCNC(=O)[C@@H]1CSC(c2ccccc2)N1` (mixture of isomers): the half-inhibitory concentration (IC50) stood at 2.2 µM in series [1] and 0.7 µM in [2].

Take `CCCCCCCCCCNC(=O)[C@@H]1CSC(c2cc(OC)c(OC)c(OC)c2)N1` (mixture of isomers): the half-inhibitory concentration (IC50) is 2200 nM in [4]; 2100 nM in series [5]; 4400 nM in [6]; 6 µM in [7]; 4100 nM in [8].

Regarding `CCCCCCCCCCCCNC(=O)[C@@H]1CSC(c2cc(OC)c(OC)c(OC)c2)N1` (mixture of isomers), the half-maximal inhibitory concentration (IC50) in series [4] stood at 1400 nM; in series [5], 1000 nM; in series [6] it was 2900 nM; in series [7] it was 6.5 µM; in [8], 2800 nM.

Consider `CCCCCCCCCCCCCCNC(=O)[C@@H]1CSC(c2cc(OC)c(OC)c(OC)c2)N1` (mixture of isomers), for which the IC50 in series [4] worked out at 2000 nM; in series [5] it was 600 nM; in [6], 2600 nM; in series [7], 6.1 µM; in series [8], 2200 nM.

With `CCCCCCCCNC(=O)[C@@H]1CSC(c2cc(OC)c(OC)c(OC)c2)N1` (mixture of isomers), the IC50 in [4] was 2700 nM; in series [5], 14000 nM; in series [6], more than 20000 nM; in series [7] it was more than 20 µM; in series [8], 17300 nM.

For `CCCCCCCCCCCCCCCCNC(=O)[C@@H]1CSC(c2ccc(N)cc2)N1` (mixture of isomers), the IC50 in series [4] was 1500 nM; in series [5], 600 nM; in [6], 2400 nM; in [7], 9.4 µM; in series [8], 2600 nM. Further, the “Ratio IC50” value in [9] was found to be 5.3.

Regarding `CCCCCCCCCCCCCCCCCCN(C)C(=O)[C@@H]1CSC(c2ccc(NC(C)=O)cc2)N1` (mixture of isomers), the IC50 was 1800 nM in [4]; 18.9 µM in [10]; 800 nM in [5]; more than 100 µM in series [1]; 3700 nM in series [6]; 10.7 µM in [2]. Also, the IC50 in [7] was found to be 9.2 µM; in series [3], 20.6 µM; in series [8], 3900 nM. Also, the “Ratio IC50” value in series [9] is 3.6.

In the case of `CC(=O)Nc1ccc(C2N[C@H](C(=O)NC34CC5CC(CC(C5)C3)C4)CS2)cc1` (mixture of isomers), the IC50 was 5700 nM in [4]; 96.5 µM in series [10]; more than 20000 nM in series [5]; more than 100 µM in series [1]; more than 20000 nM in [6]; 128 µM in [2]. The half-inhibitory concentration (IC50) in series [7] was more than 20 µM; in [3], 138 µM; in series [8], more than 20000 nM.

With `CCCCCCCCCCCCCCCCNC(=O)[C@@H]1CSC(c2ccc(NS(C)(=O)=O)cc2)N1` (mixture of isomers), the IC50 in series [4] was 4800 nM; in [10] it was 114 µM; in series [5] it was 1100 nM; in [1] it was more than 100 µM; in [6], more than 20000 nM; in series [2] it was 18.6 µM. Besides, the IC50 in series [7] was more than 20 µM; in series [3], 50.6 µM; in series [8], more than 20000 nM.

Regarding `CCCCCCCCCCCCCCCCNC(=O)[C@@H]1CSC(c2ccc(NC(N)=O)cc2)N1` (mixture of isomers), the half-maximal inhibitory concentration (IC50) in series [4] worked out at 1800 nM; in series [5], 500 nM; in series [1] it was 7.2 µM; in series [6] it was 2500 nM; in series [2], 1.7 µM; in series [7] it was 6.7 µM. Further, the figures for the half-maximal inhibitory concentration (IC50) in [3] and in series [8] were 3.6 µM and 3200 nM, respectively. For the same compound, in [11], the selectivity ratio stood at 1.8. Moreover, the “Ratio IC50” value in [9] amounted to 3.4.

With `CCCCCCCCCCCCCCCCNC(=O)[C@@H]1CSC(c2ccc(OC)cc2)N1` (mixture of isomers), the concentration for half-maximal inhibition (IC50) in [4] was 1100 nM; in [10], 2.3 µM; in [5] it was 400 nM; in series [6], 2700 nM; in [2], 1 µM; in [7], 8.4 µM. Further, the results for the IC50 in [3] and in series [8] were 1.5 µM and 2200 nM, respectively. For the same compound, in [11], the selectivity ratio was 5.1. Besides, the “Ratio IC50” value in [9] came to 5.3.

For the compound `CC(=O)Nc1ccc(C2N[C@H](C(=O)NC3C4CC5CC(C4)CC3C5)CS2)cc1` (mixture of isomers), the IC50 in series [4] is 9700 nM; in series [10] it was 108 µM; in series [5], more than 20000 nM; in [1], more than 100 µM; in series [6], more than 20000 nM; in [2] it was 64.4 µM. Moreover, the IC50 is more than 20 µM in [7], 66 µM in series [3] and more than 20000 nM in series [8].

Consider `CC(=O)Nc1ccc(C2N[C@H](C(=O)Nc3ccc4c(c3)Cc3ccccc3-4)CS2)cc1` (mixture of isomers), for which, in series [11], the selectivity ratio amounted to 11.3.

In the case of `CCCCCC/C=C\CCCCCCCCNC(=O)[C@@H]1CSC(c2ccc(NC(C)=O)cc2)N1` (mixture of isomers), the concentration for half-maximal inhibition (IC50) turned out to be 1800 nM in [4]; 2.1 µM in [10]; 1100 nM in series [5]; 14 µM in series [1]; 2500 nM in series [6]; 2 µM in series [2]. The IC50 in series [7] stood at 7.6 µM; in series [3], 1.9 µM; in series [8] it was 2400 nM. Further, the selectivity ratio in [11] is 7. The “Ratio IC50” value in series [9] worked out at 3.9.

`CCCCCCCCC#CCCCCCCCCCNC(=O)[C@@H]1CSC(c2ccc(NC(C)=O)cc2)N1` (mixture of isomers): the IC50 in series [4] was determined as 2000 nM; in series [10] it was 1.6 µM; in series [5] it was 700 nM; in series [1] it was 7 µM; in series [6], 2100 nM; in [2] it was 1.3 µM. The IC50 in series [7] is 6.6 µM; in series [3], 2.7 µM; in [8] it was 1800 nM. Moreover, the selectivity ratio in series [11] came out at 3.8. The “Ratio IC50” value in [9] was determined as 4.

`CCCCCCCCCCCCCCCCOC(=O)[C@@H]1CSC(c2ccc(NC(C)=O)cc2)N1` (mixture of isomers): the IC50 in series [4] was more than 20000 nM; in series [10], 41.9 µM; in series [5], more than 20000 nM; in series [1], more than 100 µM; in series [6], more than 20000 nM; in series [2], 18.5 µM. Also, the IC50 is more than 20 µM in series [7], 28 µM in [3] and more than 20000 nM in series [8].

As to `CCCCCCCCC/C=C/CCCCCCCNC(=O)[C@@H]1CSC(c2ccccc2)N1` (mixture of isomers), the half-maximal inhibitory concentration (IC50) in series [4] worked out at 1400 nM; in series [10] it was 10.1 µM; in series [5], 600 nM; in series [1], 12.4 µM; in series [6], 2100 nM; in series [7], 8.9 µM. Besides, the results for the IC50 in series [3] and in series [8] were 5.3 µM and 1500 nM, respectively. In [11], the selectivity ratio turned out to be 2.1. Further, in [9], the “Ratio IC50” value turned out to be 6.5.

In the case of `CC(=O)Nc1ccc(C2N[C@H](C(=O)Nc3nc4ccccc4s3)CS2)cc1` (mixture of isomers), the IC50 is more than 20000 nM in [4]; 55.3 µM in series [10]; more than 20000 nM in series [5]; more than 100 µM in series [1]; more than 20000 nM in series [6]; more than 100 µM in series [2]. Further, the half-inhibitory concentration (IC50) in [7] is more than 20 µM; in series [3] it was 45.9 µM; in [8], more than 20000 nM.

As for `CN(C)/N=N/c1[nH]cnc1C(N)=O` [DACARBAZINE], the IC50 in [10], in series [1], in [2] and in [3] was more than 100 µM in each case.

For `CNC(=O)c1cc(Oc2ccc(NC(=O)Nc3ccc(Cl)c(C(F)(F)F)c3)cc2)ccn1` [SORAFENIB], the IC50 in [10] came out at 4.9 µM; in [2], 5 µM. Moreover, in series [11], the selectivity ratio turned out to be 3.
